Most compounds without a hit are left out; they make up all but 2.3% or so of the library.
TRPC4 potent: TRPC4 (mouse) allosteric potentiation | Q9QUQ5 | HEK293 TRPC4beta/mu-opioid, DAMGO EC20, Fluo-4 Ca2+ flux; active compounds read high | B-score at 10 µM | 310,000 tested, 0.42% active | AID 2227;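 active = B-score of calcium response area above 5 SD of library B-scores, with initial fluorescence ratio within 5 SD of library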
Target sequence (Q9QUQ5 whole entry, looked up): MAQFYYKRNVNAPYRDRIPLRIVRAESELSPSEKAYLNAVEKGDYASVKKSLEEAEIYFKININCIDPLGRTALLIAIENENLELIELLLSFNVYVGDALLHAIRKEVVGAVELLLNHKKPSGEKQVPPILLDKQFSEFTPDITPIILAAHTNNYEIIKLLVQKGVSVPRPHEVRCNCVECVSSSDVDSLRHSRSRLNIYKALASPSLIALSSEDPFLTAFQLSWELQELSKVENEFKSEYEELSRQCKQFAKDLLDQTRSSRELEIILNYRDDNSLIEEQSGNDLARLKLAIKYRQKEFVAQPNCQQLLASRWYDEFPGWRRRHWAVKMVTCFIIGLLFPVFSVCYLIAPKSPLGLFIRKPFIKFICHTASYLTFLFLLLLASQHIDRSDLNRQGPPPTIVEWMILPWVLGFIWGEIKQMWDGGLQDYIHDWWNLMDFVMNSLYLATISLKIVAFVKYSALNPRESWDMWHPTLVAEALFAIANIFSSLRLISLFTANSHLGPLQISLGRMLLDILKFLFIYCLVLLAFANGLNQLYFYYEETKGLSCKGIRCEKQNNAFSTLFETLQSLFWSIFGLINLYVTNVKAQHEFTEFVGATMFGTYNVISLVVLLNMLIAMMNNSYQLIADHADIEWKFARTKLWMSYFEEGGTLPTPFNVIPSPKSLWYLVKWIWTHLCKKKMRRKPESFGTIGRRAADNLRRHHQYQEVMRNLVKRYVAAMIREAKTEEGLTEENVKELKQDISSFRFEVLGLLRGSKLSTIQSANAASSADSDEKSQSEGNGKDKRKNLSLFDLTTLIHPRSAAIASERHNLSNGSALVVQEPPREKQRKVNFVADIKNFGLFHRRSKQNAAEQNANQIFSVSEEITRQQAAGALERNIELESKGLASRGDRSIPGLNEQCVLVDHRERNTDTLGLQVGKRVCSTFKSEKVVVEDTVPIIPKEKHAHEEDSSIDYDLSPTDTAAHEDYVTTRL
TRPC4 act: opens the mouse TRPC4 cation channel; HEK293 TRPC4beta/mu-opioid, Fluo4 calcium fluorescence; active compounds read high; B-score at 10 µM; 310,000 tested, 0.49% active; Q9QUQ5;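 active = B-score above 5 SD of library B-scores, and initial fluorescence ratio not above library mean plus 5 SD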;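 also: positive B-score marks a calcium rise read as TRPC4 activation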
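Assay system: HEK293 stable line with TRPC4beta plus mu-opioid receptor. Times: dye 45 min RT, read 110 s. Measured by: kinetic Fluo4 calcium fluorescence. Measure: B score of integrated ratio. Controls: assay buffer as low control, maximal DAMGO as high control.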
TRPC6 activator: mouse TRPC6 channel activation | Q61143 | 310,000 tested, 0.13% active | B-score at 10 µM | HEK293-TRPC6 membrane potential dye fluorescence; active compounds read high;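 active = B-score of the integrated fluorescence ratio above library mean plus 3 SD, and starting fluorescence ratio within library mean plus 5 SD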;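 also: higher score means more depolarization so channel activation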
TRPC4 inh: blocks the mouse TRPC4 cation channel | HEK293 TRPC4beta/mu-opioid, DAMGO-evoked Fluo4 calcium flux; active compounds read low | B-score at 10 µM | 300,000 tested, 0.39% active | AID 2247;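 active = B-score over 3 SD under the library average, no early fluorescence shift, positive overall ratio signal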
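test system = HEK293 cells with stable TRPC4beta plus mu-opioid receptor expression | detection = Fluo4 Ca2+ flux fluorescence | read-out = integrated fluorescence ratio relative to baseline, converted to per-well B score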
TRPC6 inh: mouse TRPC6 channel inhibition; HEK293-TRPC6, membrane potential dye, ACh-evoked depolarization; active compounds read low; B-score at 10 µM; 310,000 tested, 1.1% active;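 active = B-score under library mean minus 3 SD, initial fluorescence not abnormally high, positive integrated signal ratio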;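 also: B-score derived from integrated fluorescence ratio over the kinetic read; more negative B-score means stronger inhibition of depolarization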
TRPC4 sel inh 2: second check of whether TRPC6 inhibitors also affect mouse TRPC4; shares compounds with TRPC6 inh; HEK293 TRPC4/MOR, membrane potential dye fluorescence; channel activated by saturating DAMGO dose; inhibition, % at 10 µM; 920 tested, 42% active; AID 2776;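 active = compounds whose fluorescence signal differed from control wells by over 3 SD, either direction, in both duplicate plates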
TRPC4 spec: tests whether TRPC6 inhibitors also affect mouse TRPC4; shares compounds with TRPC6 inh; HEK293 TRPC4/mu-opioid, membrane potential fluorescence; activity change, negative = inhibition, % at 10 µM; 920 tested, 61% active;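 active = rise or fall in signal beyond 3 SD of buffer-only wells in both replicate plates, either sign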;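 also: integrated kinetic ratio of fluorescence range over baseline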
HEK293 MPD ctr 2-1: second check of TRPC6 inhibitor effects in parental HEK293 cells | 920 tested, 31% active | shares compounds with TRPC6 inh | parental HEK293 membrane potential dye fluorescence; maximal acetylcholine challenge after compound addition | AID 2779 | signal change vs control, % at 10 µM;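 active = membrane potential signal moving either way by over 3 SD of the maximum-effect control, in both duplicate plates, meaning non-specific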
HEK293 MPD ctr-1: parental HEK293 nonspecific activity of TRPC6 inhibitors; membrane potential signal change, % at 10 µM; AID 2780; parental HEK293 membrane potential dye fluorescence; 920 tested, 60% active; shares compounds with TRPC6 inh;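 active = membrane potential signal shifting up or down by more than 3 SD of buffer-only wells, on both duplicate plates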
HEK293 MPD ctr-2: checks TRPC6 modulator effects in parental HEK293 cells | shares compounds with TRPC6 inh | membrane potential dye fluorescence | membrane potential signal change, % at 10 µM | 2,400 tested, 51% active;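 active = membrane potential signal moves up or down beyond 5 SD from buffer-only wells, on both duplicate plates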
HEK293 MPD ctr 2-2: parental HEK293 nonspecific activity of TRPC6 modulators, second screen. shares compounds with TRPC6 inh. AID 488926. membrane potential dye fluorescence; after compound, maximal acetylcholine stimulation. 2,400 tested, 14% active. inhibition, % at 10 µM;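 active = membrane potential signal drops by more than 5 SD from the mean control signal, in both duplicate plates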
TRPC4/MOR mod: tests whether TRPC6 modulators also affect mouse TRPC4; shares compounds with TRPC6 inh; HEK293 TRPC4/mu-opioid, membrane potential fluorescence; percent change from control (negative = decrease, positive = increase), % at 10 µM; 2,400 tested, 69% active; AID 488927;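 active = membrane potential signal moved up or down beyond 5 SD of buffer control wells, in both duplicate plates, actives on both sides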
TRPC4 ctr inh 2: mouse TRPC4 off-target activity of TRPC6 modulators, second screen. shares compounds with TRPC6 inh. 2,400 tested, 55% active. AID 488928. HEK293 TRPC4/mu-opioid, membrane potential dye fluorescence; stimulated with maximal-effect DAMGO. inhibition, % at 10 µM;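 active = drop in membrane potential signal beyond 5 SD of the control wells in both duplicate plates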;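 also: TRPC4 counter screen for TRPC6 hits run under conditions tuned for TRPC6 not TRPC4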
TRPC6 inh conf: mouse TRPC6 inhibitor confirmation; shares compounds with TRPC6 inh; HEK293-TRPC6, membrane potential dye, ACh-evoked depolarization; inhibition, % at 10 µM; 3,300 tested, 43% active; AID 488960;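 active = fluorescence ratio falls more than 5 SD below the full-stimulation control mean, in both duplicate runs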;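 also: integrated fluorescence ratio of peak minus minimum over baseline after agonist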
TRPC6 act conf: mouse TRPC6 activator confirmation | shares compounds with TRPC6 inh | HEK293-TRPC6 membrane potential dye fluorescence, FDSS | activation, % at 10 µM | 2,800 tested, 11% active | AID 488961;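 active = ratio signal rise beyond 5 SD above unstimulated control wells' mean, seen in both duplicate runs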
Of the large screens only hits and unclear results are named; the others gave an inactive call (follow-up assays come after a bar, where shown).

CN(C)CCN(C(=O)c1ccc(C(=O)c2ccccc2)cc1)c1nc2cc3c(cc2s1)OCO3	none
CCOC(=O)C1CCN(C2=C(NS(=O)(=O)c3ccc(Cl)cc3)C(=O)c3ccccc3C2=O)CC1	TRPC6 inh -6.1 | HEK293 MPD ctr-2 -78% | HEK293 MPD ctr 2-2 inactive | TRPC4/MOR mod -20% | TRPC4 ctr inh 2 69% | TRPC6 inh conf 58% | TRPC6 act conf inactive
COC(=O)c1c(-c2ccc3ccccc3c2)csc1NC(=O)Cc1ccc(OC)c(OC)c1	TRPC6 inh -5.8 | HEK293 MPD ctr-2 inactive | HEK293 MPD ctr 2-2 inactive | TRPC4/MOR mod inactive | TRPC4 ctr inh 2 inactive | TRPC6 inh conf inactive | TRPC6 act conf inactive
Cc1nc2cc(Cl)c(Cl)cc2n1-c1ccccn1	none
O=C(Cc1ccc([N+](=O)[O-])cc1)c1c(O)cc(O)cc1O	TRPC6 inh -5.5 | HEK293 MPD ctr-2 -62% | HEK293 MPD ctr 2-2 inactive | TRPC4/MOR mod -19% | TRPC4 ctr inh 2 52% | TRPC6 inh conf 52% | TRPC6 act conf inactive
O=C(CC1Nc2cccc3cccc(c23)NC1=O)Nc1ccc(F)cc1 (stereo not given)	TRPC6 inh -5 | HEK293 MPD ctr-2 inactive | HEK293 MPD ctr 2-2 inactive | TRPC4/MOR mod -11% | TRPC4 ctr inh 2 40% | TRPC6 inh conf inactive | TRPC6 act conf inactive
Cc1ccnc2c1ccc1ccccc12	TRPC6 inh -6.51 | HEK293 MPD ctr-2 inactive | HEK293 MPD ctr 2-2 inactive | TRPC4/MOR mod inactive | TRPC4 ctr inh 2 inactive | TRPC6 inh conf inactive | TRPC6 act conf inactive
Cc1cc(NC(=O)c2cccs2)ncc1NC(=O)C(C)(C)C	none
COCCn1c(=O)[nH]c(=O)c2cc(C(=O)c3cc(Cl)ccc3O)cnc21	none
CC(C)NC(=S)N1CCN(c2ncccn2)CC1	TRPC6 inh -5.4 | HEK293 MPD ctr-2 inactive | HEK293 MPD ctr 2-2 inactive | TRPC4/MOR mod 17% | TRPC4 ctr inh 2 inactive | TRPC6 inh conf inactive | TRPC6 act conf inactive
CC(C)(C)c1ccc(OCCNCc2ccccc2)cc1	none
Cc1ccc(C(=O)Nc2cccc(N(C)S(C)(=O)=O)c2)cc1S(=O)(=O)Nc1ccccc1	TRPC6 inh -7.74 | TRPC4 sel inh 2 inactive | TRPC4 spec inactive | HEK293 MPD ctr 2-1 inactive | HEK293 MPD ctr-1 inactive | TRPC6 inh conf inactive | TRPC6 act conf inactive
CC(=O)c1c(C)[nH]c(C(=O)NC(C)c2ccccc2)c1C (stereo not given)	none
COCc1ccc(C(=O)N2CCCC(N3CCN(c4ccc(F)cc4)CC3)C2)o1 (stereo not given)	none

Screening data from PubChem.
